In publication PMC3748591 (Bioorganic & medicinal chemistry, 2011):

Legend:
Human SphK1 = Human SphK1 (Homo sapiens, UniProt Q9NYA1); assay: Sphingosine kinase assay, in vitro inhibition of SphK1; assay type: biochemical; conditions: initial screen at 100 μM inhibitor
mouse SphK2 = target: T1, mouse SphK2 (Mus musculus, UniProt Q9JIA7); assay: Sphingosine kinase assay, in vitro inhibition of SphK2; assay type: biochemical; conditions: initial screen at 100 μM inhibitor
T1 sequence (Q9JIA7 1-617): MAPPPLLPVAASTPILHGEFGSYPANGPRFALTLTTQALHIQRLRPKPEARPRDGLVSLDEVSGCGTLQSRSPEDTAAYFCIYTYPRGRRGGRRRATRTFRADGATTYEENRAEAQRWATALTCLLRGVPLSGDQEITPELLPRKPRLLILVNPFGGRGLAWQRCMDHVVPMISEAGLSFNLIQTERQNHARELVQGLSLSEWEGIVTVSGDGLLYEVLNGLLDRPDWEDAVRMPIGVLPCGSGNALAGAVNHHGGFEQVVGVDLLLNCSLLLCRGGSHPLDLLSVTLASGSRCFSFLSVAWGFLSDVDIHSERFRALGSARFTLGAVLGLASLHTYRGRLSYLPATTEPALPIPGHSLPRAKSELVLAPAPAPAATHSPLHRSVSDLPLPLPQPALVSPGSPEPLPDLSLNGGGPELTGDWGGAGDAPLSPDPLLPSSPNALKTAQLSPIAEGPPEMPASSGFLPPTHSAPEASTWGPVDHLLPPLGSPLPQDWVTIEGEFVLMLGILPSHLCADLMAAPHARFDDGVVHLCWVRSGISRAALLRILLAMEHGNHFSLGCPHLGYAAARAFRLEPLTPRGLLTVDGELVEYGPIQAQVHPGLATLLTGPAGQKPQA

SphK2 = target: T2, SphK2 (Homo sapiens, UniProt Q9NRA0); assay: FTY720 phosphorylation in intact U937 cells; assay type: cell-based; conditions: U937 cells exposed to FTY720 and 10 μM inhibitor, 2 h; cell pellet, LC/MS
T2 sequence (Q9NRA0 1-654): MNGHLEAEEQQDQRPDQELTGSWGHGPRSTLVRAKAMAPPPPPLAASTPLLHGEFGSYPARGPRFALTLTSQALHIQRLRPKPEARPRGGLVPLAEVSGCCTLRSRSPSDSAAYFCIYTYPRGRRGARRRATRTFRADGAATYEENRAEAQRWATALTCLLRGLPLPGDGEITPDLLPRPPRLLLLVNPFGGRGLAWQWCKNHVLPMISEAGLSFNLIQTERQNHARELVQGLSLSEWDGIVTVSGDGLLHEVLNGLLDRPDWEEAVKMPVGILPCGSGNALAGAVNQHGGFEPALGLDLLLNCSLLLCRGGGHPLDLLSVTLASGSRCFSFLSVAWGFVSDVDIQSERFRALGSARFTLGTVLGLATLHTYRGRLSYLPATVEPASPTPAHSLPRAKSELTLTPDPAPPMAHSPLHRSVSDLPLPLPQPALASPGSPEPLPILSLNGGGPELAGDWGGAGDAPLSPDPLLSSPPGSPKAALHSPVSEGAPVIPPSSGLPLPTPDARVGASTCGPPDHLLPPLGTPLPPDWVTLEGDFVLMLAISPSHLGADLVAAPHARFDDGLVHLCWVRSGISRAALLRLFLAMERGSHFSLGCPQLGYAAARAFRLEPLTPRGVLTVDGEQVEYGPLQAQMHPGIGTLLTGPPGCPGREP
Procedure, shortened: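 Cultured U937 cells were given exogenous FTY720 plus 10 μM test compound for 2 h, then pelleted by centrifugation. Pellet FTY720 and FTY720-P were measured by LC/ESI-MS/MS: C18 reverse phase, water/methanol/formic acid gradient, 1 mL/min. MRM was 308.4→255.1 and 388.4→255.1, with C17S1P and C17-sphingosine as internal standards, quantified by peak area. Results are moles per million cells, means ± SD of three independent experiments, unpaired two-tailed t-test.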

U937 cells = assay: S1P levels in U937 cells; assay type: cell-based, human; conditions: LC/MS, data not shown
[1] = tested on: Akt and ERK phosphorylation; assay: Akt/ERK phosphorylation in U937 cells; assay type: cell-based, human; conditions: different concentrations, 16 h (legend: 24 h), Western blot
Procedure, shortened: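 U937 cells pretreated with test compound at a range of concentrations for 24 h (legend; the methods say times "usually 2 h"). Cells were washed in PBS, Dounce-lysed, and equal protein run on 10% SDS–PAGE, then transferred to nitrocellulose. Blots were blocked in 5% milk/TBS pH 7.4 with 0.1% Tween 20, probed 1 h with anti-ERK, p-ERK, Akt, p-Akt and β-actin (1:1000), then HRP anti-IgG (1:2000), with chemiluminescent detection. PD098059 (10 μM) served as ERK positive control.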

Chain of Human SphK1 (Q9NYA1 whole entry): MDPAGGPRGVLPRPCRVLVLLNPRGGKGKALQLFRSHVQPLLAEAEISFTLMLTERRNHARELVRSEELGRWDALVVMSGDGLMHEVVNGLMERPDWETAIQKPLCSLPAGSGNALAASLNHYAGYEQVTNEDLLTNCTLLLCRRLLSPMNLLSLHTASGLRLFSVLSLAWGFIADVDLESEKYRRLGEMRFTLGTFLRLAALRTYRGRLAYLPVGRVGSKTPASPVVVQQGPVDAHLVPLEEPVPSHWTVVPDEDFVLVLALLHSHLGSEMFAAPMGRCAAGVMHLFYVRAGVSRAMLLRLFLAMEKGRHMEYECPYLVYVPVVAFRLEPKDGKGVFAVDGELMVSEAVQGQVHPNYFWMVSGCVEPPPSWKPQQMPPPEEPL

SMILES	inhibition of SphK1, result in words (Human SphK1)	inhibition of SphK2, result in words (mouse SphK2)	accumulation of FTY720 in cells (SphK2)	production of FTY720-P (SphK2)	S1P levels (U937 cells)	Akt phosphorylation [1]	ERK phosphorylation [1]
CCCCCCCCc1ccc(C2CCC(=CC(=O)OC)CC2)cc1 (centres unmarked) [Compound 5, Methyl 2-(4-(4-octylphenyl)cyclohexylidene)acetate]	inactive against SphK1	did not cross the 50% threshold					
CCCCCCCCc1ccc(C2CCC(=CCO)CC2)cc1 (centres unmarked) [Compound 6, 2-(4-(4-Octylphenyl)cyclohexylidene)ethanol]	inactive against SphK1	did not cross the 50% threshold					
CCCCCCCCc1ccc(C2CCC(O)(C[N+](=O)[O-])CC2)cc1 (centres unmarked) [Compound 7, 1-(Nitromethyl)-4-(4-octylphenyl)cyclohexanol]	inactive against SphK1	did not cross the 50% threshold					
CCCCCCCCc1ccc(C2CCC(=NO)CC2)cc1 (centres unmarked) [Compound 8, 4-(4-Octylphenyl)cyclohexanone oxime]	inactive against SphK1	did not cross the 50% threshold					
CCCCCCCCc1ccc([C@H]2CC[C@H](O)CC2)cc1 [Compound 9, (1r,4r)-4-(4-Octylphenyl)cyclohexanol]	inactive against SphK1	did not cross the 50% threshold					
CCCCCCCCc1ccc([C@H]2CC[C@H]([N+](C)(C)C)CC2)cc1.[I-] [trans-12a, (1r,4r)-N,N,N-trimethyl-4-(4-octylphenyl)cyclohexanaminium iodide]			exaggerated the accumulation	significantly suppressed	no change	dose-dependent decrease	quantitatively inhibited
CCCCCCCCc1ccc([C@H]2CC[C@H]([N+](C)(C)CCC)CC2)cc1.[I-] [trans-12b, (1r,4r)-N,N-Dimethyl-4-(4-octylphenyl)-N-propylcyclohexanaminium iodide]			exaggerated the accumulation	significantly suppressed	no change	complete disappearance of p-Akt band	quantitatively inhibited
